The record followed here is ChEMBL document CHEMBL4513216, “Probing the Open Global Health Chemical Diversity Library for Multistage-Active Starting Points for Next-Generation Antimalarials” (ACS Infect Dis, 2020).

A short description of the data set: Toxicity liver stage against HepG2, at 10uM. Set-up: test concentration 10 uM, cell line HepG2-A16-CD81EGFP. The conditions noted are these: human, HepG2-A16-CD81EGFP cells; read-out: INHIBITION
It counts as cell-based. Summed up: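 Uninfected HepG2-A16-CD81EGFP cells, 3 × 10^3 per well, 1536-well, plated on prespotted compound at 10 μM final, parasite-free screening media added to match infected plates; puromycin 10 μM positive, DMSO 0.5% negative; run in parallel with 48 h PbLuc assay at 37 °C, 5% CO2; viability by CellTiter-Glo luminescence, normalized to controls.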

The structures appear in SMILES notation.

Turning to `CC(C)OC(=O)N1C[C@@H]2CC[C@H]1CN(Cc1cccnc1)C2`, the cytotoxicity at 10 µM came out at 0.189%. For `Cc1ccccc1SC1CCN(C(=O)C2[C@H]3CNC[C@@H]23)CC1` (stereo not given in full) the value was -10.1%; for `O=C(NCCc1nnc2n1CCC2)NCC1(c2ccc(F)cc2)CC1`, -2.23%. For `COc1ccc2cccc(CC(=O)NCCCc3n[nH]c(C)n3)c2c1`, the cytotoxicity at 10 µM was -2.11%. In the case of `CCN1CCN(C(=O)c2ccnc(N(C)C)c2)CC1`, the cytotoxicity at 10 µM is -0.0916%. Regarding `CCc1nnc2n1CCN(Cc1ncc(-c3ccccc3)o1)C2`, the cytotoxicity at 10 µM was -3.98%. Regarding `CN(Cc1cn(CC2CCNCC2)nn1)CC1CCCCO1` (stereo not given), the cytotoxicity at 10 µM was -1.9%. For `O=C1CC2(CCN(C(=O)Cc3cc4c(cc3Cl)OCCO4)C2)C(=O)N1` (stereo not given) the value was 12.7%; for `Cn1cc(-c2cnc(N3CCCC3)nc2)cc1C(=O)N1CCOCC1`, -3.87%; for `O=C(c1cccnc1)N1CCn2nnc(COc3ccccn3)c2C1`, -76.2%. For `CCc1ccc(-n2nnc(C(=O)O)c2-c2ccccn2)cc1` the value was -1.92%; for `O=C(O)[C@]12CCCN(C3CCOC3)C[C@H]1CN(c1ncccn1)C2` (stereo not given in full), -97.4%; for `CS(=O)(=O)N[C@@H]1CN(C(=O)c2ccccn2)C[C@@H]2CCCO[C@@H]21`, -74.8%. For `Cc1cccc(NC(=O)c2ccc(OCc3nnnn3C)cc2)n1` the value was -34.1%; for `CC(=O)N1CCCN(C(=O)Cc2ccc3c(c2)OCO3)CC1`, -15.1%; for `O=C(O)CCNC(=O)Cc1csc(-c2cccc(Cl)c2)n1`, 8.32%.

`c1ccc(Cc2noc(CN3CCCCC3Cn3cncn3)n2)cc1` (stereo not given): the cytotoxicity at 10 µM is -13.2%. With `CCC(O)Cn1nc(-c2ccc(C(=O)O)cc2)cc1-c1ccc(F)cc1` (stereo not given), the cytotoxicity at 10 µM is 1.24%. For `c1ccc(OCCN2CCN(c3ncnc4[nH]ccc34)CC2)cc1` the value was 8.64%; for `O=C(c1ccc(COc2ccccc2Cl)o1)N1N=CCC1(O)C(F)(F)F` (stereo not given), 14.5%; for `Cn1cc(NC(=O)CCCc2cccs2)c(=O)n(C)c1=O`, 5.55%. The value for `CC(=O)c1c(C)cc(C)c(Cn2ccnc2S(C)(=O)=O)c1C` was -0.657%; that for `COC(=O)[C@H]1CN(C(=O)NC(C)C)CCN1C(=O)C1CCCCC1` was 1.35%. The value for `CC(CO)CNC(=O)c1cc2cccc(F)c2o1` (stereo not given) was 8.13%. As for `CCCn1nc2c(cc1=O)CN(c1ncnc3sccc13)CC2`, the cytotoxicity at 10 µM is 49.4%. For `CS(=O)(=O)CCC(=O)N1CCC(c2cccc(F)c2)C1` (stereo not given), the cytotoxicity at 10 µM was found to be 3.71%. In the case of `Cc1ccccc1C1(CN)CCOCC1`, the cytotoxicity at 10 µM amounted to 7.93%. The value for `NC(=O)c1cccc(CCNCc2cnc(C3CCC3)s2)c1` was 21.9%; that for `CC=C(C)C(=O)NS(=O)(=O)c1ccc(C(F)(F)F)cc1` was 3.12%; that for `O=C(c1ccccc1F)N1CCC2(CC1)CC(Oc1ccccn1)CO2` (stereo not given) was -113%. On to `Cc1cc(CN(Cc2cccs2)CC2CCCO2)on1` (stereo not given), for which the cytotoxicity at 10 µM is -10.1%. The value for `c1cncc(CN2CCCn3nnc(COCC4CC4)c3C2)c1` was -110%; that for `Cc1oc(-c2ccco2)nc1CC(=O)N1CCC(CCO)C1` (stereo not given) was -2.02%. Turning to `O=C(Cc1ccn[nH]1)N1CCc2cc(Br)sc2C1`, the cytotoxicity at 10 µM is 4.42%. Take `CNC(=O)Cc1ccc(NC(=O)NC(C)C(C)C)cc1` (stereo not given): the cytotoxicity at 10 µM was -4.69%. Regarding `COc1ccc(CCNC(=O)C(C)Nc2cccc(C)c2C)cc1` (stereo not given), the cytotoxicity at 10 µM was -5.91%. For the molecule `Cn1nccc1CN1CCCC(COc2ccccc2F)C1` (stereo not given), the cytotoxicity at 10 µM is -9.54%. For `Cc1ccc(C(NCC(=O)N2CCNC(=O)C2)c2ccccc2)cc1` (stereo not given) the value was 2.1%; for `CC(O)CN1CCC(CNCc2cccc(C(N)=O)c2)CC1` (stereo not given), -8.99%. On to `CCC(CO)NCc1ccc(-c2ccc(F)cc2)o1` (stereo not given), for which the cytotoxicity at 10 µM was -5.67%.
